Screens from PubChem BioAssay.
This excerpt belongs to a sample that is enriched for hits.
HCT116 bCat-KO: beta-catenin-lacking colon tumor cell growth suppression. AID 818. viability, % at 10 µM. HCT116 beta-catenin knockout viability, CellTiter-Glo, 60 h; hits give low values. hit rate 1.5% among 140,000;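 active = viability at or under a set limit, the compound median less 4 SD, cut at about 6% in these data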;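 also: 0% = Hyamine 1622 control at 20 µM and 100% = untreated cell control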
HUVEC prolif 384: inhibitors of human endothelial cell proliferation; HUVEC proliferation, CellTiter-Glo luminescence, 72 h; hits give low values; viability, % at 10 µM (by protocol); hit rate 1.1% among 86,000; AID 648;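 active = viability at or below 30%; inactive = viability above 30%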;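 also: 100% = median luminescence of DMSO-only cell control wells on each plate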
Pyk2 oligo antag: Pyk2 (human) oligomerization antagonism. Q14289. Q293 cells, Pyk2 FERM NanoBiT luminescence; hits give low values. z-score (the deposit names both 25 µM and 10 µM). hit rate 0.83% among 99,000. AID 1347419;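 active = Z-score of -3 or lower, scaled per plate to the spread of control and sample wells; inactive = z-score above -3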;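 also: negative z-score means lost luminescence so less FERM oligomerization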
Target sequence (Q14289 whole entry, looked up): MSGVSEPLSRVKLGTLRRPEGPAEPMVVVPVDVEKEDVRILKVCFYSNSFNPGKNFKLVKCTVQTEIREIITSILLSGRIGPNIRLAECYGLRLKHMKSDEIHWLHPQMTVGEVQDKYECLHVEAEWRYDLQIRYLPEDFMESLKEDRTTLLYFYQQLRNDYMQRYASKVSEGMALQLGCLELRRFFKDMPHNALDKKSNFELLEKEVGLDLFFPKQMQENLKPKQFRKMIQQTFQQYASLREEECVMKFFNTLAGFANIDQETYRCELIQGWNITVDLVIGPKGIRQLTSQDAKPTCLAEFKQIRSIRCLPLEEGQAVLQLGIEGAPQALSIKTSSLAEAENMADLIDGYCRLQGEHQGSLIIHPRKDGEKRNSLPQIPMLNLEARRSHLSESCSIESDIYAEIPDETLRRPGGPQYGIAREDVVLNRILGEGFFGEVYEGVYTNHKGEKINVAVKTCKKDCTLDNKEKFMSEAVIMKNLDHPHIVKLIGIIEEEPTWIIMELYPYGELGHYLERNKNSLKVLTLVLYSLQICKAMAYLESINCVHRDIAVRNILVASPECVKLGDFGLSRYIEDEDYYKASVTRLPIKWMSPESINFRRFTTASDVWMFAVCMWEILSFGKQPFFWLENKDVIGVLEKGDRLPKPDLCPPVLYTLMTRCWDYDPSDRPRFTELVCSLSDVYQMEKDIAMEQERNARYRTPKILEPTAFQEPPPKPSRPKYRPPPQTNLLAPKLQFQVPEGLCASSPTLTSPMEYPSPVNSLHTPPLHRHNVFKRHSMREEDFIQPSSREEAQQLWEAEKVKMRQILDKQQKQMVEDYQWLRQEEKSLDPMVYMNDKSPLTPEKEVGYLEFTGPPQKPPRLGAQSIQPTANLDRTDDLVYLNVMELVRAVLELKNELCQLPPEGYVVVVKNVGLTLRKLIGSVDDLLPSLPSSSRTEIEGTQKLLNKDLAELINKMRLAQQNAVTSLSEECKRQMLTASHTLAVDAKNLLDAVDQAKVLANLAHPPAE
Lung fibro prol: blocks proliferation of human lung fibroblasts. hit rate 1.1% among 85,000. AID 719. viability, % at 10 µM. LL 47 human lung fibroblast viability, ATP luminescence; hits give low values;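 active = viability at or below 50% in the single dose screen; inactive = viability above 50%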;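 also: compound exposure lasted 72 h before the ATP readout; 100% = median luminescence of untreated cell-only wells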
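Material: human LL 47 lung fibroblast cells; quantity: 1,150 cells/well; medium: IMEM plus 15% FBS; doses: 0.1% DMSO in all compound wells; timing: overnight attachment after seeding, then 72 h compound exposure at 37 °C; detection: CellTiter-Glo luminescence; measure: % viability of median cell-only signal; controls: cell-only wells, no compound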
H69AR inhibit: growth inhibitors of human H69AR lung tumor cells; H69AR lung tumor viability, ATP luminescence, 72 h; hits give low values; viability, % at 10 µM; hit rate 6% among 85,000;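 active = viability at or below 40%; inactive = viability above 40%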;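 also: multidrug resistant small cell line overexpressing MRP-1 efflux transporter; 100% = mean luminescence of untreated control wells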
PTEN del growth: PTEN-deleted cell growth suppression; HCT116 PTEN-null viability, CellTiter-Glo, 60 h; hits give low values; viability, % at 10 µM; hit rate 1.2% among 140,000;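 active = viability at or below a set limit, 4 SD under the median of all tested compounds, cut at about 3.7% in these data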;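 also: PTEN knockout HCT116 line with beta catenin targeted HCT116 as companion control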
Numbers without * were called inactive; . = not tested or not shown.

SMILES	HCT116 bCat-KO	HUVEC prolif 384	Pyk2 oligo antag	Lung fibro prol	H69AR inhibit	PTEN del growth
Cc1cc(C)n(-c2nc3ccccc3nc2N2CCC(C)CC2)n1	68	120	-0.63	94	90	72
COn1c(C)c(C(C)=O)c2c3no[n+]([O-])c3ccc21	98	.	0.37	.	.	103
Nc1nc(-c2ccccc2)cc(-c2ccccc2O)n1	17	17*	-0.48	81	42	17
Cc1c(C(=O)N2CCN(c3ccccc3F)CC2)sc2ncn(CC(=O)N3CCOCC3)c(=O)c12	93	88	0.64	.	92	92
CCOC(=O)c1c(C)[nH]c(C(=O)Cn2nnc(-c3ccccc3)n2)c1C	92	81	1.3	80	61	102
S=C(Nc1ccccc1)Nc1cc(Cl)ccc1Oc1ccccc1	87	.	0.12	.	.	77
CCOc1cc(CNc2cccc3ccccc23)cc(Br)c1OCC(=O)NC(C)(C)C	86	.	-3.7*	.	.	78
CCOc1ccc2nc(NC(=O)CS(=O)(=O)c3ccccc3)sc2c1	89	85	0.43	101	74	88
C=C(C)CNC(=S)N/N=C1\CCCCc2ccccc21	89	.	.	.	.	87
Cc1ccc(CNc2nc3ccc(C)cc3n3cnnc23)cc1	97	.	.	.	.	94
Cc1ccc(-c2nnc(-c3ccc(NC(=O)Cc4cccs4)cc3)o2)cc1	1.2*	.	0.66	.	.	1.4*
COC(=O)c1cc(C(=O)OC)cc(-n2c(C)cc(C(=O)COC(=O)CNS(=O)(=O)c3ccc(C)cc3)c2C)c1	98	.	.	.	.	90
CC/C(=N/N=C(\CC)c1ccccc1)c1ccccc1	99	.	.	.	.	98
c1ccc(-c2nc(NCc3ccco3)c3ccccc3n2)nc1	8	48	0.4	55	16*	8
CC(NC(=O)c1ccccc1)c1ccc(F)cc1 (stereo not given)	85	.	.	.	.	97
CC(C)Oc1ccccc1C1CC(=O)Nc2cc3c(cc21)OCCO3 (stereo not given)	14	55	-2.9	55	27*	20
COc1cc2c(=O)n(Cc3ccco3)c(=O)n(CC(=O)c3cccc(Br)c3)c2cc1OC	29	57	.	97	2.4*	4
CCOC(=O)N1CCC(NS(=O)(=O)c2cc3c(cc2Cl)NC(=O)CO3)CC1	3.9*	65	0.03	60	25*	4
CCn1c(C)c(C(C)=O)c(SC)nc1=S	94	95	-0.22	91	81	96
CCN(CC)c1ccc2cc(C(=O)Nc3ccccn3)c(=O)oc2c1	99	94	0.17	96	93	100
Cc1nn(-c2ccccc2)c2sc(C(=O)N(CC(=O)NC3CCCC3)Cc3ccco3)cc12	68	54	-2.2	53	26*	37
CC(=O)[C@@]1(O)CC[C@H]2[C@@H]3C[C@H](C)C4=CC(=O)CC[C@]4(C)[C@H]3CC[C@@]21C	63	94	.	87	6.9*	74
Cc1noc(C)c1C1(O)CCCCCCCCCCC1	91	.	.	.	.	98
COc1ccc(Oc2nc(C)cc(C)c2C#N)cc1	77	95	0.27	101	92	87
Cc1ccccc1OCc1nnc(SCC(=O)Nc2ccc3c(c2)oc2ccccc23)n1C	92	60	0.83	61	21*	98
SMILES	HCT116 bCat-KO	HUVEC prolif 384	Pyk2 oligo antag	Lung fibro prol	H69AR inhibit	PTEN del growth
COc1ccc(-c2nc(-c3cccc(C)c3)[nH]c(=O)c2C#N)cc1	84	.	0.34	.	.	89
Cc1cc(C)c(COCc2cc(/C=N/O)c(C)cc2C)cc1/C=N/O	50	74	-2.3	91	18*	61
O=c1cc(Nc2ccc3c(c2)OCO3)[nH]c(=O)n1-c1ccc(Br)cc1	82	76	-0.19	97	35*	97
C[C@@H]1NC(=O)c2cc([N+](=O)[O-])cc(I)c2OCC[C@@H](C(N)=O)NC(=O)[C@H](CCC(=O)O)NC1=O	91	.	.	.	.	101
O=C(c1ccccc1)c1ccc(OCC(O)CN2CCOCC2)cc1 (stereo not given)	.	98	0.53	108	84	.
Cc1cc2c(N3CCCCC3C)ncnc2s1 (stereo not given)	77	102	-1	94	37*	82
Cc1ccccc1N1CCN(S(=O)(=O)c2ccccc2)CC1	89	59	-3.1*	.	99	88
